Experimental data from ChEMBL document CHEMBL2311419, “Discovery of coumarin-dihydropyridine hybrids as bone anabolic agents” (J Med Chem, 2013).
Activity calls are given as the source filed them. The rule behind the calls is not given here.

Columns and labels:
Mus musculus [1] = species on record: Mus musculus; assay: Stimulation of alkaline phosphatase activity in mouse calvarial osteoblasts at 1 pM to 1 uM after 48 hrs by spectrophotometric analysis relative to nifedipine
Mus musculus [2] = species on record: Mus musculus; assay: Stimulation of alkaline phosphatase activity in mouse calvarial osteoblasts at 1 pM to 1 uM after 48 hrs by spectrophotometric analysis
In short: (§1)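 Calvarial osteoblasts were exposed to compounds over 1 pM to 1 µM. ALP activity was read spectrophotometrically as optical density at 405 nm. Results were expressed as % ALP activity, with EC50 and Emax derived from the concentration series.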

[3] = Stimulation of alkaline phosphatase activity in mouse calvarial osteoblasts after 48 hrs by spectrophotometric analysis; in short: as §1
Mus musculus [4] = species on record: Mus musculus; assay: Stimulation of alkaline phosphatase activity in mouse calvarial osteoblasts assessed as concentration required for maximum activity after 48 hrs by spectrophotometric analysis; in short: as §1
[5] = Cytotoxicity against mouse calvarial osteoblasts assessed as cell viability at 1 pM to 1 uM after 48 hrs by MTT assay; assay type: cell-based; conditions: calvarial osteoblast
Calvarial osteoblast [6] = assay: Induction of osteoblastogenesis in mouse calvarial osteoblasts assessed as increase in expression of osteocalcin gene at 100 pM to 10 nM by qPCR analysis relative to control; assay type: functional
Calvarial osteoblast [7] = assay: Induction of osteoblastogenesis in mouse calvarial osteoblasts assessed as increase in COL1 expression at 100 pM to 10 nM by Western blotting analysis; assay type: functional, cell-based
Calvarial osteoblast [8] = assay: Induction of osteoblastogenesis in mouse calvarial osteoblasts assessed as increase in expression of COL1 gene at 100 pM to 10 nM by qPCR analysis relative to control; assay type: functional
Calvarial osteoblast [9] = assay: Induction of osteoblastogenesis in mouse calvarial osteoblasts assessed as increase in expression of osteocalcin gene at 100 pM by qPCR analysis relative to control; assay type: functional, cell-based
Calvarial osteoblast [10] = assay: Induction of proliferation of mouse calvarial osteoblasts at 1 pM to 1 uM after 48 hrs; assay type: functional, cell-based
Calvarial osteoblast [11] = assay: Induction of mineralization in mouse calvarial osteoblasts assessed as increase of mineralized nodules formation measuring concentration required for maximum activity after 21 days by alizarin red-S staining based spectrophotometric analysis; assay type: functional
Calvarial osteoblast [12] = assay: Induction of osteoblastogenesis in mouse calvarial osteoblasts assessed as increase in RUNX2 expression at 100 pM to 10 nM by Western blotting analysis; assay type: functional, cell-based
Calvarial osteoblast [13] = assay: Induction of osteoblastogenesis in mouse calvarial osteoblasts assessed as increase in expression of BMP2 gene at 100 pM by qPCR analysis relative to control; assay type: functional, cell-based
Calvarial osteoblast [14] = assay: Induction of osteoblastogenesis in mouse calvarial osteoblasts assessed as increase in expression of ALP gene at 100 pM by qPCR analysis relative to control; assay type: functional, cell-based
Calvarial osteoblast [15] = assay: Induction of osteoblastogenesis in mouse calvarial osteoblasts assessed as increase in BMP2 expression at 100 pM to 10 nM by Western blotting analysis; assay type: functional, cell-based
Calvarial osteoblast [16] = assay: Induction of osteoblastogenesis in mouse calvarial osteoblasts assessed as increase in expression of RUNX2 gene at 100 pM by qPCR analysis relative to control; assay type: functional, cell-based
Calvarial osteoblast [17] = assay: Induction of osteoblastogenesis in mouse calvarial osteoblasts assessed as increase in expression of RUNX2 gene at 100 pM to 10 nM by qPCR analysis relative to control; assay type: functional
Calvarial osteoblast [18] = assay: Induction of osteoblastogenesis in mouse calvarial osteoblasts assessed as increase in expression of ALP gene at 100 pM to 10 nM by qPCR analysis relative to control; assay type: functional
Calvarial osteoblast [19] = assay: Induction of osteoblastogenesis in mouse calvarial osteoblasts assessed as increase in expression of COL1 gene at 100 pM by qPCR analysis relative to control; assay type: functional, cell-based
Calvarial osteoblast [20] = assay: Induction of osteoblastogenesis in mouse calvarial osteoblasts assessed as increase in expression of BMP2 gene at 100 pM to 10 nM by qPCR analysis relative to control; assay type: functional

Compound: CCOC(=O)C1=C(C)NC2=C(C(=O)CCC2)C1c1cc(C(C)(C)C)c2oc(=O)c(C(=O)OC)cc2c1 (racemic)
- Activity (Mus musculus [1]): inactive
- Activity (Mus musculus [2]): 4%
- EC50 [3]: 1.26 µM
- Concentration giving maximum ALP activity (Mus musculus [4]): 1 pM

Compound: CCOC(=O)C1=C(C)NC2=C(C(=O)CC(C)(C)C2)C1c1cc(C(C)CC)c2oc(=O)c(C(=O)OCC)cc2c1 (racemic)
- Activity (Mus musculus [1]): inactive
- Activity (Mus musculus [2]): 3%
- EC50 [3]: 1.28 µM
- Concentration giving maximum ALP activity (Mus musculus [4]): 100 pM

Compound: CCC(C)c1cc(C=O)cc2cc(C(=O)OC)c(=O)oc12 (centres undefined)
- Activity (Mus musculus [2]): inactive

Compound: CCOC(=O)C1=C(C)NC(C)=C(C(=O)OCC)C1c1cc(C(C)CC)c2oc(=O)c(C(=O)OC)cc2c1 (centres undefined)
- Activity (Mus musculus [1]): inactive
- Activity (Mus musculus [2]): 5%
- EC50 [3]: 1.14 µM
- Concentration giving maximum ALP activity (Mus musculus [4]): 100 pM

Compound: CCOC(=O)c1cc2cc(C3C(C(=O)OC)=C(C)NC4=C3C(=O)CCC4)cc(C(C)(C)C)c2oc1=O (racemic)
- Activity (Mus musculus [1]): inactive
- Activity (Mus musculus [2]): 10%
- EC50 [3]: 1.31 µM
- Concentration giving maximum ALP activity (Mus musculus [4]): 1 pM

Compound: CCOC(=O)c1cc2cc(C3C(C(=O)OC)=C(C)NC4=C3C(=O)CCC4)cc(C(C)CC)c2oc1=O (racemic)
- Activity (Mus musculus [1]): inactive
- Activity (Mus musculus [2]): 12%
- EC50 [3]: 1.23 µM
- Concentration giving maximum ALP activity (Mus musculus [4]): 100 pM

Compound: CCOC(=O)c1cc2cc(C3C(C(=O)OC)=C(C)NC(C)=C3C(=O)OC)cc(C(C)(C)C)c2oc1=O
- Activity (Mus musculus [1]): inactive
- Activity (Mus musculus [2]): 7%
- EC50 [3]: 1.04 µM
- Concentration giving maximum ALP activity (Mus musculus [4]): 1 pM

Compound: CCC(C)c1cc(C2C(C(=O)OC)=C(C)NC(C)=C2C(=O)OC)cc2cc(C(=O)OC)c(=O)oc12 (centres undefined)
- Activity [5]: Non-toxic
- fold change (FC) (Calvarial osteoblast [6]): 1.5
- Activity (Calvarial osteoblast [7]): Active
- Activity (Mus musculus [1]): 12%
- fold change (FC) (Calvarial osteoblast [8]): 1.5
- Activity (Calvarial osteoblast [9]): Active
- Activity (Mus musculus [2]): 30%
- EC50 [3]: 1.19 µM
- Activity (Calvarial osteoblast [10]): Active
- Concentration for maximum mineralization (Calvarial osteoblast [11]): 1 pM
- Activity (Calvarial osteoblast [12]): Active
- Activity (Calvarial osteoblast [13]): Active
- Activity (Calvarial osteoblast [14]): Active
- Activity (Calvarial osteoblast [15]): Active
- Activity (Calvarial osteoblast [16]): Active
- Concentration giving maximum ALP activity (Mus musculus [4]): 1 pM
- fold change (FC) (Calvarial osteoblast [17]): 1.5
- fold change (FC) (Calvarial osteoblast [18]): 1.5
- Activity (Calvarial osteoblast [19]): Active
- fold change (FC) (Calvarial osteoblast [20]): 1.5

Compound: COC(=O)c1cc2cc(C=O)cc(C(C)(C)C)c2oc1=O
- Activity (Mus musculus [2]): inactive

Compound: CCOC(=O)C1=C(C)NC(C)=C(C(=O)OCC)C1c1cc(C(C)CC)c2oc(=O)c(C(=O)OCC)cc2c1 (centres undefined)
- Activity (Mus musculus [1]): inactive
- Activity (Mus musculus [2]): 4%
- EC50 [3]: 1.23 µM
- Concentration giving maximum ALP activity (Mus musculus [4]): 100 pM

Compound: CCOC(=O)c1cc2cc(C=O)cc(C(C)(C)C)c2oc1=O
- Activity (Mus musculus [2]): inactive

Compound: CCOC(=O)C1=C(C)NC(C)=C(C(=O)OCC)C1c1cc(C(C)(C)C)c2oc(=O)c(C(=O)OC)cc2c1
- Activity [5]: Non-toxic
- fold change (FC) (Calvarial osteoblast [6]): 1.5
- Activity (Calvarial osteoblast [7]): Active
- Activity (Mus musculus [1]): 28%
- fold change (FC) (Calvarial osteoblast [8]): 1.5
- Activity (Calvarial osteoblast [9]): Active
- Activity (Mus musculus [2]): 70%
- EC50 [3]: 1.1 µM
- Activity (Calvarial osteoblast [10]): Active
- Concentration for maximum mineralization (Calvarial osteoblast [11]): 100 pM
- Activity (Calvarial osteoblast [12]): Active
- Activity (Calvarial osteoblast [13]): Active
- Activity (Calvarial osteoblast [14]): Active
- Activity (Calvarial osteoblast [15]): Active
- Activity (Calvarial osteoblast [16]): Active
- Concentration giving maximum ALP activity (Mus musculus [4]): 100 pM
- fold change (FC) (Calvarial osteoblast [17]): 1.5
- fold change (FC) (Calvarial osteoblast [18]): 1.5
- Activity (Calvarial osteoblast [19]): Active
- fold change (FC) (Calvarial osteoblast [20]): 1.5

Compound: COC(=O)C1=C(C)NC2=C(C(=O)CCC2)C1c1cc(C(C)(C)C)c2oc(=O)c(C(=O)OC)cc2c1 (racemic)
- Activity (Mus musculus [1]): inactive
- Activity (Mus musculus [2]): 14%
- EC50 [3]: 1.34 µM
- Concentration giving maximum ALP activity (Mus musculus [4]): 100 pM

Compound: CCC(C)c1cc(C2C(C(=O)OC)=C(C)NC3=C2C(=O)CCC3)cc2cc(C(=O)OC)c(=O)oc12 (racemic)
- Activity (Mus musculus [1]): inactive
- Activity (Mus musculus [2]): 4%
- EC50 [3]: 1.56 µM
- Concentration giving maximum ALP activity (Mus musculus [4]): 10000 pM

Compound: COC(=O)C1=C(C)NC2=C(C(=O)CC(C)(C)C2)C1c1cc(C(C)(C)C)c2oc(=O)c(C(=O)OC)cc2c1 (racemic)
- Activity (Mus musculus [1]): inactive
- Activity (Mus musculus [2]): 10%
- EC50 [3]: 1.53 µM
- Concentration giving maximum ALP activity (Mus musculus [4]): 10000 pM

Compound: COC(=O)C1=C(C)NC(C)=C(C(=O)OC)C1c1cc(C(C)(C)C)c2oc(=O)c(C(=O)OC)cc2c1
- Activity (Mus musculus [2]): inactive

Compound: CCOC(=O)C1=C(C)NC2=C(C(=O)CC(C)(C)C2)C1c1cc(C(C)(C)C)c2oc(=O)c(C(=O)OCC)cc2c1 (racemic)
- Activity (Mus musculus [1]): inactive
- Activity (Mus musculus [2]): 4%
- EC50 [3]: 1.56 µM
- Concentration giving maximum ALP activity (Mus musculus [4]): 10000 pM

Compound: CCOC(=O)C1=C(C)NC2=C(C(=O)CC(C)(C)C2)C1c1cc(C(C)CC)c2oc(=O)c(C(=O)OC)cc2c1 (racemic)
- Activity [5]: Non-toxic
- fold change (FC) (Calvarial osteoblast [6]): 1.5
- Activity (Calvarial osteoblast [7]): Active
- Activity (Mus musculus [1]): 17%
- fold change (FC) (Calvarial osteoblast [8]): 1.5
- Activity (Calvarial osteoblast [9]): Active
- Activity (Mus musculus [2]): 43%
- EC50 [3]: 1.01 µM
- Activity (Calvarial osteoblast [10]): Active
- Concentration for maximum mineralization (Calvarial osteoblast [11]): 100 pM
- Activity (Calvarial osteoblast [12]): Active
- Activity (Calvarial osteoblast [13]): Active
- Activity (Calvarial osteoblast [14]): Active
- Activity (Calvarial osteoblast [15]): Active
- Activity (Calvarial osteoblast [16]): Active
- Concentration giving maximum ALP activity (Mus musculus [4]): 1 pM
- fold change (FC) (Calvarial osteoblast [17]): 1.5
- fold change (FC) (Calvarial osteoblast [18]): 1.5
- Activity (Calvarial osteoblast [19]): Active
- fold change (FC) (Calvarial osteoblast [20]): 1.5

Compound: CCOC(=O)c1cc2cc(C3C(C(=O)OC)=C(C)NC4=C3C(=O)CC(C)(C)C4)cc(C(C)(C)C)c2oc1=O (racemic)
- Activity (Mus musculus [2]): 5%
- EC50 [3]: 1.09 µM
- Concentration giving maximum ALP activity (Mus musculus [4]): 1 pM

Compound: CCOC(=O)C1=C(C)NC2=C(C(=O)CCC2)C1c1cc(C(C)CC)c2oc(=O)c(C(=O)OCC)cc2c1 (racemic)
- Activity (Mus musculus [1]): 14%
- Activity (Mus musculus [2]): 35%
- EC50 [3]: 1.01 µM
- Concentration giving maximum ALP activity (Mus musculus [4]): 1 pM

Compound: CCOC(=O)c1cc2cc(C=O)cc(C(C)CC)c2oc1=O (centres undefined)
- Activity (Mus musculus [1]): inactive
- Activity (Mus musculus [2]): 6%
- EC50 [3]: 1.49 µM
- Concentration giving maximum ALP activity (Mus musculus [4]): 10000 pM

Compound: COC(=O)C1=C(C)NC(C)=C(C(=O)OC)C1c1ccccc1[N+](=O)[O-] [NIFEDIPINE]
- Activity (Mus musculus [2]): 25%
- EC50 [3]: 1.45 µM
- Activity (Calvarial osteoblast [10]): Active
- Concentration for maximum mineralization (Calvarial osteoblast [11]): 10000 pM

Compound: CCOC(=O)c1cc2cc(C3C(C(=O)OC)=C(C)NC4=C3C(=O)CC(C)(C)C4)cc(C(C)CC)c2oc1=O (racemic)
- Activity (Mus musculus [1]): 16%
- Activity (Mus musculus [2]): 39%
- EC50 [3]: 1.19 µM
- Concentration giving maximum ALP activity (Mus musculus [4]): 1 pM

Compound: CCOC(=O)c1cc2cc(C3C(C(=O)OC)=C(C)NC(C)=C3C(=O)OC)cc(C(C)CC)c2oc1=O (centres undefined)
- Activity (Mus musculus [1]): inactive
- Activity (Mus musculus [2]): 20%
- EC50 [3]: 1.51 µM
- Concentration giving maximum ALP activity (Mus musculus [4]): 10000 pM

Compound: CCOC(=O)C1=C(C)NC2=C(C(=O)CCC2)C1c1cc(C(C)(C)C)c2oc(=O)c(C(=O)OCC)cc2c1 (racemic)
- Activity (Mus musculus [2]): 13%
- EC50 [3]: 1.34 µM
- Concentration giving maximum ALP activity (Mus musculus [4]): 1 pM
